Where “and” joins values, the source holds several entries; their conditions need not be identical. Equal values may be shown once.
Columns and labels:
[1] = ADME of 14C‐3‐NOP following single or multiple oral administration; assay type: in vivo, rat; details: 500 mg/kg 14C‐3‐NOP, 1 h
[2] = First in vivo toxicokinetic study; parameters: species or system male Wistar rats; details: after 500 mg/kg bw 14C‐3‐NOP
Procedure, shortened: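 Male Wistar rats received a single oral dose of 500 mg/kg bw 14C-labelled test compound under OECD TG 417 and were killed 48 h post-dose. Total radioactivity was measured in plasma, excreta and selected organs and tissues. Tissue levels were expressed as μg test-compound-eq/g and recovery as % of applied dose.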

[3] = Second in vivo toxicokinetic study, metabolic profile in gut and plasma; parameters: species or system male Wistar rats; details: urine 0 to 2 h of one animal, after 500 mg/kg bw 14C‐3‐NOP
Procedure, shortened: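 Single oral dose of 500 mg/kg bw 14C-labelled test compound to male Wistar rats. One animal per time point was killed at 1, 2 and 3 h post-dose and blood was collected. Stomach, small intestine, caecum and colon contents were removed for total radioactivity. Metabolites were characterised by NMR and/or LC/MS.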

[4] = system: testes and epididymides; Sertoli cells; assay: Mechanistic toxicity studies; parameters: species or system rats, dogs and non‐human primates
[5] = Tolerance study in dairy cows; assay type: in vivo; details: female, Holstein Friesian, cattle, liver, kidney, muscle, fat, oral
[6] = system: Holstein Friesian dairy cows; assay: Tolerance study in dairy cows; assay type: in vivo
[7] = Feeding study 1 in beef cattle, NOPA in plasma; assay type: in vivo; details: bovine, oral, 284 mg/kg
ADME in a lactating goat = assay type: in vivo
[8] = ADME in four lactating cows; assay type: in vivo
[9] = Second goat experiment, pre‐dosed 5 days; assay type: in vivo, lactating goat
[10] = system: Salmonella Typhimurium strains TA1535, TA1537, TA98, TA100, and Escherichia coli strain WP2 uvrA; assay: Bacterial reverse mutation assay of NOPA; assay type: cell-based; details: strains TA1535 and TA100, presence and absence of S9 mix, up to 5,000 μg/plate
Procedure, shortened: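 Plate-incorporation reverse mutation test on the metabolite in S. Typhimurium TA1535, TA1537, TA98 and TA100 and E. coli WP2 uvrA, with and without liver microsomal activation. Concentrations were 3, 10, 33, 100, 333, 1,000, 2,500 and 5,000 μg/plate. Each concentration and each control was plated in triplicate, and positive and negative controls were included.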

[11] = Consumer exposure calculation to NOPA
CByB6F1 Hybrid mice = assay: 28‐day oral gavage study with toxicokinetic evaluation of NOPA; assay type: in vivo; details: both sexes
[12] = as above; assay type: in vivo, CByB6F1 Hybrid mice; details: CByB6F1 Hybrid, mouse, plasma, oral, 700 mg/kg
[13] = system: whole blood human lymphocytes; assay: In vitro micronucleus test of NOPA; assay type: cell-based; details: 229 to 1,321 μg/mL, with and without metabolic activation
Procedure, shortened: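 GLP micronucleus test (OECD TG 487) on the metabolite (purity 98.4%) in human whole-blood lymphocytes. Three concentrations from 229 to 1,321 μg/mL (top about 10 mmol/L) were analysed. Treatments were a short exposure (4 + 20 h recovery) with and without metabolic activation, and a continuous treatment without activation. Micronuclei were scored.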

[14] = system: peripheral blood reticulocytes; assay: In vivo micronucleus assay of NOPA in peripheral blood reticulocytes; parameters: species or system Fischer 344 Big Blue rats; details: days 4 and 29
Procedure, shortened: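 Fischer 344 Big Blue rats, six per sex per group, were given the metabolite by oral gavage once daily for 28 days at 10 mL/kg in phosphate-buffered saline, pH 7.4. Males received 0, 150, 300 or 600 mg/kg bw/day and females 0, 250, 500 or 1,000 mg/kg bw/day. Peripheral blood was sampled on days 4 and 29, and micronucleated reticulocytes were counted by flow cytometry. Kit positive-control samples were run; there was no concurrent positive group.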

O=C(O)CCO [3‐HPA, 3‐hydroxy‐propionic acid]
Metabolite in epididymis [1]: 60 % TRR
Metabolite in testes [1]: 84 % TRR
Metabolite in the small intestine ([1]; females): 46.5 % of TRR
Metabolite in the small intestine ([1]; males): 34.8 % of TRR
Urinary metabolite, share of the dose administered [2]: 7.2%
Urinary metabolite, share of the urine radioactivity [2]: 47.5%
Urinary metabolite, share of the urine radioactivity [3]: 58%
Testicular/epididymal findings ([4]; 10 days after sc administration): absence of any testicular/epididymal abnormality

O=C(O)CCO[N+](=O)[O-] [NOPA, 3‐nitrooxypropionic acid]
concentration at 57 day [5]: < 5 ng/g
NOPA in milk, median of samples above 1 μg/kg ([6]; 80 mg 3‐NOP/kg feed DM): 1.74 µg/kg
NOPA in milk, median of samples above 1 μg/kg ([6]; 100 mg 3‐NOP/kg feed DM, 7 cows): 1.52 µg/kg
concentration at 180 min [7]: 22.3 to 207 ng/mL
Nitrate esters in milk, not detectable (LOD) (ADME in a lactating goat; milk collected 0–8 h post‐dose): < 0.82 mg 3‐NOP‐equivalent/kg
Nitrate esters in milk, not detectable (LOD) (ADME in a lactating goat; milk collected 8–24 h post‐dose): < 0.43 mg 3‐NOP‐equivalent/kg
Amount in urine, not detected above the LOQ ([8]; any urine sample): ≤ 0.1 % of the dose
3‐NOP and NOPA in total excreta, worst‐case scenario ([8]; dairy cows): ≤ 0.2%
Residue in milk, not found above the LOQ ([8]; in vivo): < 8 μg 3‐NOP‐equivalents/kg
Residue in tissues, not found above the LOQ ([8]; in vivo): < 21 μg 3‐NOP‐equivalents/kg
Urinary metabolite, share of the urine radioactivity [3]: 20%
Nitrate esters in the aqueous phase of plasma, not detectable (LOD) ([9]; LOD ≤ 0.07): < 0.07 mg/kg
Nitrate esters in the aqueous milk fraction, not detectable (LOD) ([9]; LOD ≤ 0.21): < 0.21 mg/kg
Gene mutations in bacteria [10]: induced gene mutations by base pair substitutions
Consumer exposure, maximum HRP ([11]; Adolescents): 0.2260 μg/kg bw per day
Consumer exposure, maximum HRP ([11]; Adults): 0.1293 μg/kg bw per day
Consumer exposure, maximum HRP ([11]; Elderly): 0.1162 μg/kg bw per day
Consumer exposure, maximum HRP ([11]; Infants): 0.4542 μg/kg bw per day
Consumer exposure, maximum HRP ([11]; Other children): 0.6 μg/kg bw per day and 0.5952 μg/kg bw per day
Consumer exposure, maximum HRP ([11]; Toddlers): 0.4674 μg/kg bw per day
Consumer exposure, maximum HRP ([11]; Very elderly): 0.1266 μg/kg bw per day
Maximum HRP as share of the established ADI ([11]; other children, ADI 1 mg/kg bw per day): 0.06%
Time of rapid increase of NOPA plasma concentration (CByB6F1 Hybrid mice): < 1 h
half-life ([12]; female): 42 to 72 min
half-life ([12]; male): 30 to 84 min
Frequency of micronuclei [13]: No significant increase in the frequency of micronuclei
Incidence of MN‐RETs [14]: No significant increases in the incidence of MN‐RETs
Susceptibility of Sertoli cells from dogs ([4]; ex vivo/in vitro cultures of seminiferous tubuli): not susceptible

O=C(O)C1OC(OCCCO[N+](=O)[O-])C(O)C(O)C1O (stereo not shown) [glucuronide of 3‐NOP]
Urinary metabolite, share of the urine radioactivity [3]: 11%

Source: PMC8603004 (EFSA Journal, 2021)
